Laboratory results published in publication PMC2692962 (Journal of molecular biology, 2009).

What was measured:
[1] = biological target: T1, NS3h_1b(con1) HCV helicase (Hepatitis C virus genotype 1b, UniProt Q9WMX2); experiment: Molecular beacon based helicase assay; type: biochemical; details: for DNA unwinding rate, times faster than ATP: 0.5 mM NTP, 2 mM MgCl2, 25 nM NS3h, 22 °C; for unwinding rate, % of that seen with ATP: 0.5 mM NTP analog, 2 mM MgCl2, initial rates; for Vmax, Michaelis-Menten / Km: data at or below 1 mM NTP; for Vmax, substrate inhibition model: global fit to equation (2); for Km: read-out: Km, Michaelis-Menten; for ability of divalent metal to support DNA unwinding: metal replacing Mg^2+
T1 sequence (Q9WMX2 1192-1657): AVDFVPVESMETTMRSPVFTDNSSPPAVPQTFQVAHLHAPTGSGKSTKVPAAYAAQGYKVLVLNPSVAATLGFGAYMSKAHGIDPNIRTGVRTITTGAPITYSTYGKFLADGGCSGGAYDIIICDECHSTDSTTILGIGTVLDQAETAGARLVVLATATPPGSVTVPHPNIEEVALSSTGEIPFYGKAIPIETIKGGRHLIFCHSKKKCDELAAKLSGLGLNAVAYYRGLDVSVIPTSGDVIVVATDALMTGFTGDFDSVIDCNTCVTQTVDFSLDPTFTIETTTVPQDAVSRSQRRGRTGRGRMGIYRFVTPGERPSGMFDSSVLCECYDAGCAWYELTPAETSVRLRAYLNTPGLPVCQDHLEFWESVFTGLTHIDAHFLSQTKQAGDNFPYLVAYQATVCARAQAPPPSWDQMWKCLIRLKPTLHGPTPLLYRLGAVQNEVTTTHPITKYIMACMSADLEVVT

HCV helicase [2] = details: ref Locatelli et al.; cited from earlier work
[3] = biological target: T1, NS3h_1b(con1) HCV helicase; experiment: Single-turnover MBHA; type: biochemical; details: for Afast / kfast / Aslow / kslow: 0.5 mM NTP
Procedure, shortened: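 Enzyme (50 nM NS3h) and 10 nM 17 bp Cy5 beacon DNA substrate in 50 mM MOPS pH 6.5 with 4 mM MgCl2 were rapidly mixed 1:1 with 1.0 mM NTP plus 2 μM dT20 trap. Fluorescence gave substrate remaining, corrected against a substrate-free blank and pre-NTP signal. Product (5 nM minus remaining) was fit to a two-phase first-order equation. Three independent reactions were run.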

[4] = biological target: T1, NS3h_1b(con1) HCV helicase; experiment: ATP hydrolysis assay; type: biochemical; details: for ATP hydrolysis in the absence of RNA: no nucleic acid, 100 nM NS3h, versus rate without added metal; for ATP hydrolysis in the absence of RNA / ATP hydrolysis in the presence of RNA: 2 mM ATP, 37 °C; for ATP hydrolysis in the presence of RNA: 0.1 mg/ml poly(U), 15 nM NS3h; for ATP hydrolyzed for each 25 bp duplex separated: MBHA conditions, 25 nM NS3h, 1.25 mM metal; for ATP hydrolyzed for each 25 bp duplex separated / rate of ATP hydrolysis: 1 mM ATP; for rate of ATP hydrolysis: in MBHA, 25 nM NS3h_1b(con1), 1.25 mM metal chloride, triplicate; for ATP hydrolyzed in the time needed to separate a single base pair: steady state unwinding versus ATP hydrolysis, only divalent cation present
[5] = biological target: T1, NS3h_1b(con1) HCV helicase; experiment: mantADP; type: binding; details: FRET, metal replacing Mg^2+
full-length NS3 = details: ref Wardell et al.; cited from earlier work
HCV helicase [6] = details: ref Kyono et al.; cited from earlier work
[7] = 17 base pairs substrate, two-phase fit

In the case of `Nc1ncnc2c1ncn2[C@H]1CC[C@@H](CO[P@@](=O)(O)O[P@](=O)(O)OP(=O)(O)O)O1` [2′,3′-ddATP], the “DNA unwinding rate, times faster than ATP” value (from here on “DNA unwinding rate”) [1] is reported as 2.7 fold.
With `Nc1ncnc2c1ncn2[C@@H]1O[C@H](COP(=O)(O)OP(=O)(O)OP(=O)(O)O)[C@@H](O)[C@H]1F` [2′-F-ATP] the “unwinding rate, % of that seen with ATP” value [1] was 145%.
For `CO[C@@H]1[C@H](O)[C@@H](COP(=O)(O)OP(=O)(O)OP(=O)(O)O)O[C@H]1n1cnc2c(N)ncnc21` [2′-O-methyl-ATP], the “unwinding rate, % of that seen with ATP” value [1] was 34%.
In the case of `Nc1ncnc2c1ncn2[C@@H]1O[C@H](COP(=O)(O)OP(=O)(O)OP(=O)(O)O)[C@@H](O)[C@@H]1O` [2′-ara-ATP], the “unwinding rate, % of that seen with ATP” value [1] is reported as “practically the same unwinding rates as ATP”.
For `[N-]=[N+]=NC1C(O)C(COP(=O)(O)OP(=O)(O)OP(=O)(O)O)OC1n1cnc2c(N)ncnc21` (stereo not shown) [2′-azido-ATP], the “unwinding rate, % of that seen with ATP” value [1] was 61%.
With `Nc1ncnc2c1ncn2[C@@H]1O[C@H](COP(=O)(O)OP(=O)(O)OP(=O)(O)O)C[C@H]1O` [3′-dATP] the “DNA unwinding rate” value [1] was 3 fold.
In the case of `Nc1ncnc2c1ncn2[C@@H]1O[C@H](COP(=O)(O)OP(=O)(O)OP(=O)(O)O)[C@@H](O)[C@H]1O` [ATP], the “unwinding, times better than dATP” value (HCV helicase [2]) is given as 100 times, the Afast ([3]; 17 base pairs substrate) is given as 3.1 ± 0.02 nM and the kfast ([3]; 17 base pairs substrate) is given as 8.4 ± 0.1 min⁻¹. For the same molecule, the Aslow [3, 7] was 0.70 ± 0.04 nM, the kslow [3, 7] was 0.28 ± 0.05 min⁻¹ and the Afast ([3]; 30 base pairs substrate) was 1.8 ± 0.03 nM. For the same molecule, the Aslow ([3]; 30 base pairs substrate) was 1.2 ± 0.03 nM, the kfast ([3]; 30 base pairs substrate) was 3.1 ± 0.1 min⁻¹ and the kslow ([3]; 30 base pairs substrate) was 0.46 ± 0.03 min⁻¹. For the same molecule, the “Vmax, Michaelis-Menten” value ([1]; 0.25 mM free Mg^2+) was 0.79 nM/min, the Vmax ([1]; equation (3), ATP and GTP both present) was 1.6 nM/min and the “Vmax, substrate inhibition model” value ([1]; 0.25 mM free Mg^2+) was 10 nM/min. The Ki ([1]; read-out: Ki (ATP), equation (3), ATP and GTP both present) was 0.69 mM and the Km ([1]; 0.25 mM free Mg^2+) was 70 µM.
For `[Ca+2]` [Ca^2+], the “ATP hydrolysis in the absence of RNA” value [4] was “inhibited the rate of hydrolysis” and the “ability of divalent metal to support DNA unwinding” value (“ability of divalent metal” for short) ([1]; data not shown) was “did not support”.
In the case of `[Co+2]` [Co^2+], the “ATP hydrolysis in the presence of RNA” value [4] is reported as “supported hydrolysis”, the “ATP hydrolysis in the absence of RNA” value [4] is reported as “inhibited the rate of hydrolysis” and the “ability of divalent metal” value ([1]; data not shown) is reported as “did not support”.
In the case of `Nc1nc2c(ncn2[C@@H]2O[C@H](COP(=O)(O)OP(=O)(O)OP(=O)(O)O)[C@@H](O)[C@H]2O)c(=O)[nH]1` [GTP], the “reaction amplitude, times less than in ATP fueled reactions” value ([3]; 17 base pair substrate) is reported as 7 times, the Afast ([3]; 17 base pairs substrate) is reported as 0.42 ± 0.03 nM and the kfast ([3]; 17 base pairs substrate) is reported as 8.3 ± 1.9 min⁻¹. The Afast ([3]; 30 base pairs substrate) was 0.58 ± 0.08 nM, the Aslow ([3]; 30 base pairs substrate) was 0.11 ± 0.05 nM and the kfast ([3]; 30 base pairs substrate) was 0.61 ± 0.06 min⁻¹. For the same molecule, the kslow ([3]; 30 base pairs substrate) was 0.62 ± 0.08 min⁻¹, the “Vmax, Michaelis-Menten” value ([1]; 0.25 mM free Mg^2+) was 0.05 nM/min and the “Kii (GTP)” value ([1]; equation (3), GTP as non-competitive inhibitor of ATP fueled unwinding) was 0.65 mM. For the same molecule, the “Vmax, substrate inhibition model” value ([1]; 0.25 mM free Mg^2+) was 0.41 nM/min and the Km ([1]; 0.25 mM free Mg^2+) was 410 µM.
With `Nc1ncnc2c1ncn2[C@@H]1O[C@H](COP(=O)([O-])OP(=O)([O-])OP(=O)(O)O)[C@@H](O)[C@H]1O.[Mg+2]` [Mg(ATP)^2−] the “maximal steady state unwinding rate” value ([1]; 25 nM NS3h) was 0.8 nM/min, the “Vmax for unwinding, times faster than Mg(GTP)^2−” value ([1]; Michaelis-Menten fit, data up to 1 mM Mg(NTP)^2−, 0.25 mM free Mg^2+) was 15 times and the kcat of unwinding ([1]; calculated from maximal steady state rate at 25 nM NS3h, assumes monomer) was 0.000533 s⁻¹.
With `[Cl-].[Cl-].[Mg+2]` [Mg^2+, MgCl2] the “ATP hydrolysis in the presence of RNA” value [4] was “supported hydrolysis”, the “ATP hydrolyzed for each 25 bp duplex separated” value [4] was “about 1,000 ATP” and the “rate of ATP hydrolysis” value [4] was 629 ± 5.4 nM/min. The “ATP hydrolysis in the absence of RNA” value [4] was “enhanced hydrolysis” and the “ATP hydrolyzed in the time needed to separate a single base pair” value [4] was “about 40 ATP”.
For `Nc1ncnc2c1ncn2C1OC(COP(=O)([O-])OP(=O)([O-])OP(=O)([O-])[O-])C(O)C1O.[Mn+2]` (stereo not shown) [Mn(ATP)^2−], the “hydrolysis by the open form, times slower than Mg(ATP)^2−” value ([4]; enzyme not bound to RNA) was “at least 100 times”.
With `[Cl][Mn][Cl]` [Mn^2+, MnCl2] the “formation of enzyme-metal-NTP complex” value [5] was “formed an enzyme-metal-NTP complex”, the “ATP hydrolysis in the presence of RNA” value [4] was “supported hydrolysis” and the “ATP hydrolyzed for each 25 bp duplex separated” value [4] was “about 75 ATP”. The “rate of ATP hydrolysis” value [4] was 605 ± 4 nM/min, the “ATP hydrolysis in the absence of RNA” value [4] was “inhibited the rate of hydrolysis” and the “ATP hydrolyzed in the time needed to separate a single base pair” value [4] was 3 ATP. The “MBHA substrate unwound, times faster than with Mg^2+” value ([1]; 25 nM NS3h_1b(con1), 1 mM ATP, 1.25 mM MgCl2 or MnCl2) was “about 14 times” and the “ability of divalent metal” value ([1]; data not shown) was “could fuel unwinding”.
`[Cl-].[Na+]` [NaCl] showed an IC50 ([1]; read-out: IC50, inhibition of NS3h catalyzed DNA unwinding, MBHA, data not shown) of 15 mM.
In the case of `O=c1[nH]c(=O)c2ncn([C@@H]3O[C@H](COP(=O)(O)OP(=O)(O)OP(=O)(O)O)[C@@H](O)[C@H]3O)c2[nH]1` [XTP, Xanthosine triphosphate], the “unwinding rate, % of that seen with ATP” value [1] is reported as 7%.
In the case of `[Cl-].[Cl-].[Zn+2]` [Zn^2+, ZnCl2], the “formation of enzyme-metal-NTP complex” value [5] is reported as “formed an enzyme-metal-NTP complex”, the “ATP hydrolysis in the presence of RNA” value [4] is reported as “supported hydrolysis” and the “ATP hydrolysis in the absence of RNA” value [4] is reported as “inhibited the rate of hydrolysis”. The “ability of divalent metal” value ([1]; data not shown) was “did not support”.
For `Nc1ncnc2c1ncn2[C@H]1C[C@H](O)[C@@H](COP(=O)(O)OP(=O)(O)OP(=O)(O)O)O1` [dATP], the “unwinding relative to that observed with ATP” value (full-length NS3) is listed as 60% and the “use of dATP compared with ATP for unwinding” value (HCV helicase [6]) is listed as “used equally well”.
With `Cc1cn([C@H]2C[C@H](O)[C@@H](COP(=O)(O)OP(=O)(O)OP(=O)(O)O)O2)c(=O)[nH]c1=O` [dTTP] the Afast ([3]; 17 base pairs substrate) was 3.4 ± 0.4 nM, the kfast ([3]; 17 base pairs substrate) was 9.1 ± 0.4 min⁻¹ and the Aslow [3, 7] was 0.48 ± 0.03 nM. The kslow [3, 7] was 0.28 ± 0.06 min⁻¹, the Afast ([3]; 30 base pairs substrate) was 2.6 ± 0.03 nM and the Aslow ([3]; 30 base pairs substrate) was 0.66 ± 0.02 nM. The kfast ([3]; 30 base pairs substrate) was 4.8 ± 0.3 min⁻¹, the kslow ([3]; 30 base pairs substrate) was 0.50 ± 0.02 min⁻¹ and the “DNA unwinding rate” value [1] was “about 3 fold”. For the same molecule, the “Vmax, Michaelis-Menten” value ([1]; 0.25 mM free Mg^2+) was 5.3 nM/min, the “Vmax, substrate inhibition model” value ([1]; 0.25 mM free Mg^2+) was 50 nM/min and the Km ([1]; 0.25 mM free Mg^2+) was 300 µM.
